The results in this text go back to ChEMBL document CHEMBL1139014, “Stereochemical sensitivity of the human UDP-glucuronosyltransferases 2B7 and 2B17” (J Med Chem, 2006).

Data set [1] addresses T1, UDP-glucuronosyltransferase 2B17 (Homo sapiens, UniProt O75795).
T1 sequence (O75795 whole entry): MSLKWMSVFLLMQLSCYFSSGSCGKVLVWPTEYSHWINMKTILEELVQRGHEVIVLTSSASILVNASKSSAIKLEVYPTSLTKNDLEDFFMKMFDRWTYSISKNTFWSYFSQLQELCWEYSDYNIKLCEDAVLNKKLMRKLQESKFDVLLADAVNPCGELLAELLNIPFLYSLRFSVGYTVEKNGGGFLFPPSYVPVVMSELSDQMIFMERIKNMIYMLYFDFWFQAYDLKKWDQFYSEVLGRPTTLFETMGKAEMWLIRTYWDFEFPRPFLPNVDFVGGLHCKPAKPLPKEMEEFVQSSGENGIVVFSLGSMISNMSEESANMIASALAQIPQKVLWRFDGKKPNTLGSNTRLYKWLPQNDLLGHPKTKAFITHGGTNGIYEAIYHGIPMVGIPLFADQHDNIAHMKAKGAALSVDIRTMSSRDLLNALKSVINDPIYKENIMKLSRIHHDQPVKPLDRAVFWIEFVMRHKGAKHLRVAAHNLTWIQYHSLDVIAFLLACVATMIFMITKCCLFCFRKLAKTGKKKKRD
Description: (§1) Inhibition of UGT2B17. The essentials: (§2)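 IC50 against UGT2B17-catalyzed glucuronidation of scopoletin, using His-tagged enzyme from insect cells at 0.1 µg/µL. Scopoletin was 300 µM (its Km) with inhibitor at 10–1000 µM. For poorly soluble aliphatic alcohols, inhibitor was 5–100 µM and scopoletin 50 µM. Buffer was 5.0 mM phosphate pH 7.4 with MgCl2 and saccharic lactone. UDPGlcA 5.0 mM; 15 min at 37 °C. Scopoletin glucuronide was read by HPLC fluorescence and fitted to the two-parameter Hill equation.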

Data set [2] has as its target T2, UGT2B17 (Homo sapiens, UniProt O75795).
T2 sequence (O75795 whole entry): T1 sequence (O75795 whole entry)
The description is as §1. Particulars: human; read-out: Imax. The essentials:
as §2

Data set [3] deals with T3, UGT2B7 (Homo sapiens, UniProt P16662).
T3 sequence (P16662 whole entry): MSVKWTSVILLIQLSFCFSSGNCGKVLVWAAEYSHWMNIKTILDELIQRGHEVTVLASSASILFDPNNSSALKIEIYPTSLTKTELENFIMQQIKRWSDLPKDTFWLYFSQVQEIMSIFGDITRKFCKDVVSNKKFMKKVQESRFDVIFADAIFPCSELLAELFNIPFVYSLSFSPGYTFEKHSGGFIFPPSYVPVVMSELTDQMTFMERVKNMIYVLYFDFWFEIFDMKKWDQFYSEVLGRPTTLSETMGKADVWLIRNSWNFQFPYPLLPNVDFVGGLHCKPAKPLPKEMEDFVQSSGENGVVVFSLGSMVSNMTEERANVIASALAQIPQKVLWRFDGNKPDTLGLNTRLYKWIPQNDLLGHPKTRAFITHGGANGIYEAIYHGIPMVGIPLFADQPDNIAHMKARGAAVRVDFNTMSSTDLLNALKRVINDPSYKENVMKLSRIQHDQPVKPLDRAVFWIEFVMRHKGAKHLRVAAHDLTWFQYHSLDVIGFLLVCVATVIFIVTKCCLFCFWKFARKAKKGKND
Put plainly: (§3) Inhibition of UGT2B7. Particulars: human; read-out: Imax.

The target of data set [4] is T4, UDP-glucuronosyltransferase 2B7 (Homo sapiens, UniProt P16662).
T4 sequence (P16662 whole entry): T3 sequence (P16662 whole entry)
The data set is described as §3.

Data set [5] has as its target T4, UDP-glucuronosyltransferase 2B7. Description: Non competitive inhibition of UGT2B7-catalyzed scopoletin glucuronidation. Format: functional. Summed up: (§4)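 Recombinant human UGT2B7 from baculovirus-infected insect cells, 0.1 µg/µL, in 5.0 mM phosphate (pH 7.4), 10 mM MgCl2 and 5.0 mM saccharic acid-1,4-lactone. Racemates were tested at three concentrations bracketing Kic estimated by Cheng-Prusoff. Scopoletin was 100–2000 µM. After 5 min preincubation at 37 °C, 5.0 mM UDPGlcA was added and the reaction ran 15 min. Glucuronide was read by HPLC fluorescence (ex 335/em 455 nm). Mechanism came from simultaneous nonlinear regression.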

Data set [6] deals with T1, UDP-glucuronosyltransferase 2B17. Description: Non competitive inhibition of UGT2B17-catalyzed scopoletin glucuronidation. Format: functional. The essentials:
(§5)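 His-tagged human UGT2B17 expressed in insect cells, 0.1 µg/µL, in 5.0 mM phosphate (pH 7.4) with 10 mM MgCl2 and 5.0 mM saccharic acid-1,4-lactone. Initial velocities were taken at scopoletin 100, 250, 500, 1000 and 2000 µM, with racemic inhibitors at three levels bracketing Kic estimated by Cheng-Prusoff. UDPGlcA (5.0 mM final) started the reaction after 5 min preincubation at 37 °C; run 15 min. Scopoletin glucuronide was measured by HPLC fluorescence. Inhibition mechanism was fitted by simultaneous nonlinear regression.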

Data set [7] deals with T4, UDP-glucuronosyltransferase 2B7. Description: Competitive inhibition of UGT2B7-catalyzed scopoletin glucuronidation. Format: functional. Summed up:
as §4

For data set [8], the target named is T1, UDP-glucuronosyltransferase 2B17. Description: Competitive inhibition of UGT2B17-catalyzed scopoletin glucuronidation. Format: functional. Summed up: as §5

Usually IC50 stands for the concentration that gives 50% inhibition. High values mean weaker potency, low ones greater potency. `COc1ccc2c(c1)[C@H](O)CCC2` (racemic): the figures for the IC50 in data set [1] and in data set [4] were 162 µM and 284 µM, respectively. The Emax worked out at 84.7% in data set [2] and 80.4% in data set [3].

As to `C[C@H](O)c1ccc2ccccc2c1` (racemic), it took 657 µM to reach half-maximal inhibition in data set [1] (IC50). Further, the Emax in data set [2] came to 9.12%.

Take `Cc1cc(C)c2c(c1)[C@@H](O)CCC2`: the 50% inhibitory concentration (IC50) in data set [1] was determined as 98 µM; in data set [4], 166 µM. Also, the Emax came to 90.5% in data set [2] and 83.5% in data set [3].

Regarding `Cc1ccc2c(c1)[C@H](O)CC2` (racemic), the values for the IC50 in data set [1] and in data set [4] were 489 µM and 394 µM, respectively. Besides, the Emax in data set [2] came out at 69.6%; in data set [3], 71.2%.

Take `O=[N+]([O-])c1ccc2c(c1)[C@H](O)CCC2` (racemic): the half-inhibitory concentration (IC50) was 217 µM in data set [1] and 599 µM in data set [4]. In addition, the results for the Emax in data set [2] and in data set [3] were 83.5% and 61.9%, respectively.

Usually Ki stands for a dissociation constant, usually derived from enzyme kinetics or from competition with a known ligand. Read a low Ki as tighter binding. With `Cc1ccc2c(c1)C(O)CCO2` (racemic), the Ki is 258 µM in data set [5], 608 µM in data set [6], 113 µM in data set [7] and 201 µM in data set [8].

Take `COc1cccc2c1CCC[C@H]2O` (racemic): the half-maximal inhibitory concentration (IC50) stood at 112 µM in data set [1] and 366 µM in data set [4]. For the same compound, the Emax in data set [2] stood at 88.9%; in data set [3], 76.5%.

For `COc1ccc2c(c1)[C@@H](O)CCC2`, the IC50 is 216 µM in data set [1] and 351 µM in data set [4]. The Emax in data set [2] stood at 80.4%; in data set [3] it was 77.2%.

Regarding `Cc1cccc2c1CC[C@H]2O` (racemic), the half-maximal inhibitory concentration (IC50) in data set [1] was 682 µM; in data set [4], 317 µM. The Emax in data set [2] amounted to 60.1%; in data set [3], 76%.

With `O=[N+]([O-])c1ccc2c(c1)[C@@H](O)CCC2`, the IC50 was 305 µM in data set [1] and 651 µM in data set [4]. The Emax is 77.4% in data set [2] and 62.5% in data set [3].

`Cc1ccc2c(c1)[C@@H](O)CC2`: the IC50 in data set [1] stood at 728 µM; in data set [4], 540 µM. Moreover, the Emax came to 58.3% in data set [2] and 64.4% in data set [3].

As for `C[C@@H](O)c1cccc2ccccc12`, the IC50 in data set [1] worked out at 389 µM; in data set [4], 130 µM. Besides, the Emax in data set [2] came to 18.9%; in data set [3], 41.9%.

Take `O[C@@H]1CCOc2ccccc21`: the values for the IC50 in data set [1] and in data set [4] were 448 µM and 507 µM, respectively. For the same compound, the figures for the Emax in data set [2] and in data set [3] were 69.3% and 65.8%, respectively.

For `Cc1ccc2c(c1)[C@H](O)CCO2`, the results for the IC50 in data set [1] and in data set [4] were 365 µM and 225 µM, respectively. Besides, the Emax in data set [2] is 72.6%; in data set [3], 83.5%.

For the compound `O[C@H]1CCc2ccccc21`, the IC50 in data set [1] stood at 545 µM; in data set [4] it was 513 µM. In addition, the Emax amounted to 63.4% in data set [2] and 67.3% in data set [3].

For the compound `O[C@H]1CCOc2ccccc21` (racemic), the IC50 in data set [1] is 319 µM; in data set [4], 518 µM. In addition, the Emax in data set [2] came to 74.8%; in data set [3], 68.7%.

Turning to `Cc1ccc2c(c1)C(O)CC2` (racemic), the inhibition constant Ki in data set [5] came to 624 µM; in data set [6] it was 1440 µM; in data set [7], 301 µM; in data set [8], 427 µM.

`C[C@@H](O)c1c2ccccc2cc2ccccc12`: the IC50 stood at 703 µM in data set [1] and 344 µM in data set [4]. Also, the Emax in data set [2] was 13.1%; in data set [3] it was 19.8%.

As to `Cc1ccc2c(c1)[C@@H](O)CCO2` (racemic), the IC50 in data set [1] was 325 µM; in data set [4] it was 182 µM. Further, the figures for the Emax in data set [2] and in data set [3] were 75.3% and 85%, respectively.

Take `Cc1cc(C)c2c(c1)C(O)CCC2` (racemic): the Ki in data set [5] turned out to be 192 µM; in data set [6], 190 µM; in data set [7], 101 µM; in data set [8], 57.8 µM.

As for `C[C@H](O)c1c2ccccc2cc2ccccc12` (racemic), the half-inhibitory concentration (IC50) in data set [1] came out at 606 µM; in data set [4], 532 µM. For the same compound, the Emax in data set [2] was determined as 11.1%; in data set [3], 17.7%.

Regarding `O[C@H]1CCCc2ccccc21`, the half-maximal inhibitory concentration (IC50) in data set [1] amounted to 374 µM; in data set [4] it was 489 µM. For the same compound, the figures for the Emax in data set [2] and in data set [3] were 76.1% and 67.8%, respectively.

For `Cc1cc(C)c2c(c1)[C@H](O)CCC2` (racemic), the IC50 in data set [1] was 144 µM; in data set [4] it was 158 µM. Also, the Emax in data set [2] came to 87.8%; in data set [3] it was 85.7%.

In the case of `C[C@@H](O)c1ccc2ccccc2c1`, the concentration for half-maximal inhibition (IC50) in data set [1] was 578 µM. In addition, the Emax in data set [2] was 16.7%.

On to `C[C@H](O)c1cccc2ccccc12` (racemic), for which the IC50 in data set [1] stood at 537 µM; in data set [4], 214 µM. Moreover, the values for the Emax in data set [2] and in data set [3] were 14.3% and 31.8%, respectively.

Take `O[C@@H]1CCc2ccccc21`: the IC50 was 517 µM in data set [1] and 275 µM in data set [4]. In addition, the values for the Emax in data set [2] and in data set [3] were 65.3% and 77.1%, respectively.

Consider `O[C@@H]1CCCc2ccccc21`, for which the concentration for half-maximal inhibition (IC50) was 242 µM in data set [1] and 337 µM in data set [4]. In addition, the Emax in data set [2] worked out at 78.8%; in data set [3] it was 73.6%.

Regarding `Cc1cccc2c1CC[C@@H]2O`, the IC50 in data set [1] turned out to be 608 µM; in data set [4], 179 µM. Further, the Emax in data set [2] amounted to 61.7%; in data set [3], 86.4%.

For `COc1cccc2c1CCC[C@@H]2O`, the results for the IC50 in data set [1] and in data set [4] were 132 µM and 301 µM, respectively. Moreover, the Emax in data set [2] was 89.1%; in data set [3] it was 80.2%.
